Among the data in ChEMBL document CHEMBL3868585, “Absolute Configuration of Dihydro-β-agarofuran Sesquiterpenes from Maytenus jelskii and Their Potential Antitumor-Promoting Effects” (J Nat Prod, 2016) are inhibition, Cell viability and Activity values, retold here.

As a reminder, the inhibition is how much of the control response was suppressed.

Molecules are shown by their SMILES.

Type in all cases: cell-based
Conditions in all cases: human gammaherpesvirus 4

The test system of assay [1] is Raji. In words: Inhibition of TPA-induced EBV-early antigen activation in human Raji cells after 48 hrs by immunofluorescence method relative to TPA. The method, boiled down:
(§1)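 Raji cells (EBV genome-carrying, virus nonproducer) grown in RPMI1640 with 10% FBS; 1 × 10^6 cells incubated 48 h at 37 °C in 1 mL medium with n-butyric acid (4 mmol), TPA (32 pmol) in DMSO, and test compound in 5 μL DMSO at 10, 100, 500 or 1000 mol ratio/TPA. EA-positive cells detected by indirect immunofluorescence with NPC patient serum, ≥500 cells counted; triplicates, expressed relative to butyrate+TPA control (100%).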

Assay [2] concerns Raji. In words: Inhibition of TPA-induced EBV-early antigen activation in human Raji cells assessed as cell viability at 1000 molar ratio per TPA after 48 hrs by trypan blue staining method. The method, boiled down: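 Raji cells treated 48 h at 37 °C with n-butyric acid (4 mmol), TPA (32 pmol) and test compound in DMSO at 1000 mol ratio/TPA; viability determined by Trypan Blue staining.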

Assay [3] concerns Raji. Kind of assay: Inhibition of TPA-induced EBV-early antigen activation in human Raji cells assessed as remaining activity at 100 molar ratio per TPA after 48 hrs by immunofluorescence method relative to TPA. The method, boiled down: as §1
In assay [4] the test system is Raji. In words: Inhibition of TPA-induced EBV-early antigen activation in human Raji cells at 10 molar ratio per TPA after 48 hrs by immunofluorescence method relative to TPA. The method, boiled down:
as §1

Assay [5] concerns Raji. In words: Inhibition of TPA-induced EBV-early antigen activation in human Raji cells at 500 molar ratio per TPA after 48 hrs by immunofluorescence method relative to TPA. The essentials: as §1
Assay [6] deals with Raji. Kind of assay: Inhibition of TPA-induced EBV-early antigen activation in human Raji cells at 100 molar ratio per TPA after 48 hrs by immunofluorescence method relative to TPA. The method, boiled down:
as §1

Assay [7] has as its system Raji. Kind of assay: Inhibition of TPA-induced EBV-early antigen activation in human Raji cells at 1000 molar ratio per TPA after 48 hrs by immunofluorescence method relative to TPA. The essentials: as §1

Turning to `CC(=O)O[C@@H]1[C@H](O)[C@@H](C)[C@]23OC(C)(C)[C@H](C[C@H](OC(=O)/C=C/c4ccccc4)[C@]2(C)[C@H]1OC(=O)c1ccccc1)[C@H]3O`, the inhibition result in the assay on Raji [1] is “Dose-dependent effect”. For the same compound, the Cell viability in the assay on Raji [2] was over 60%.

Turning to `CC(=O)O[C@H]1[C@H](OC(=O)c2ccccc2)[C@@]2(C)[C@@H](OC(=O)/C=C/c3ccccc3)[C@@H](O)[C@@H]3[C@@H](O)[C@]2(OC3(C)C)[C@@](C)(O)[C@H]1OC(C)=O`, in the assay with Raji [1], the inhibition result is “Dose-dependent effect”. Moreover, the Cell viability with Raji [2] is over 60%. Besides, the Activity in the assay with Raji [3] was 85%.

Take `CC(=O)O[C@H]1[C@H](OC(=O)c2ccco2)[C@@]2(C)[C@@H](OC(=O)c3ccccc3)C[C@@H]3C[C@]2(OC3(C)C)[C@@](C)(O)[C@H]1OC(C)=O`: the inhibition result with Raji [1] is “Dose-dependent effect”. Also, in the assay on Raji [2], the Cell viability is over 60%.

For the compound `CC(=O)O[C@@H]1[C@H](O)[C@@H](C)[C@]23OC(C)(C)[C@H]([C@H](OC(C)=O)[C@H](OC(=O)c4ccccc4)[C@]2(C)[C@H]1OC(=O)c1ccccc1)[C@H]3OC(C)=O`, the inhibition entry in the assay on Raji [1] is “Dose-dependent effect”. Besides, in the assay on Raji [2], the Cell viability was over 60%. The Activity in the assay on Raji [3] is 79.5%.

For the compound `CC(=O)O[C@@H]1C[C@](C)(O)[C@@]23C[C@@H](C[C@H](OC(=O)/C=C/c4ccccc4)[C@]2(C)[C@H]1OC(=O)c1ccco1)C(C)(C)O3`, in the assay with Raji [1], the inhibition entry is “Dose-dependent effect”. Further, in the assay on Raji [2], the Cell viability was over 60%.

On to `CC(=O)O[C@H]1[C@H](OC(=O)c2ccccc2)C[C@](C)(O)[C@]23OC(C)(C)[C@H](C[C@H](OC(=O)c4ccco4)[C@]12CO)[C@H]3OC(=O)c1ccccc1`, for which the inhibition result in the assay with Raji [1] was “Dose-dependent effect”. For the same compound, the Cell viability in the assay on Raji [2] was over 60%. The Activity with Raji [3] is 82.2%.

For `CC1(C)O[C@]23C[C@H]1C[C@H](OC(=O)c1ccccc1)[C@]2(C)[C@@H](OC(=O)c1ccco1)CC[C@]3(C)O`, the inhibition entry in the assay with Raji [1] was “Dose-dependent effect”. Moreover, the Cell viability in the assay with Raji [2] is over 60%.

For the compound `CC(=O)O[C@@H]1C[C@](C)(O)[C@@]23C[C@@H](C[C@H](OC(=O)c4ccccc4)[C@]2(C)[C@H]1OC(=O)c1ccco1)C(C)(C)O3`, the inhibition entry with Raji [1] was “Dose-dependent effect”. Moreover, in the assay on Raji [2], the Cell viability was over 60%.

Consider `CC(=O)O[C@H]1[C@H](OC(=O)c2ccccc2)[C@@]2(C)[C@@H](OC(=O)/C=C/c3ccccc3)[C@@H](O)[C@@H]3[C@@H](OC(C)=O)[C@]2(OC3(C)C)[C@@](C)(O)[C@H]1OC(C)=O`, for which, in the assay on Raji [1], the inhibition entry was “Dose-dependent effect”. The Cell viability in the assay with Raji [2] is over 60%. Moreover, the Activity in the assay with Raji [3] stood at 88.6%.

Consider `CC(=O)O[C@@H]1[C@H](OC(C)=O)[C@@H](C)[C@@]23C[C@@H](C[C@H](OC(=O)c4ccccc4)[C@]2(C)[C@H]1OC(=O)c1ccco1)C(C)(C)O3`, for which the inhibition result in the assay with Raji [1] is “Dose-dependent effect”. In addition, in the assay with Raji [2], the Cell viability was over 60%.

For the compound `CC(=O)O[C@H]1[C@@H]2C[C@@]3(OC2(C)C)[C@](C)([C@H]1OC(=O)c1ccccc1)[C@@H](OC(=O)c1ccccc1)[C@H](OC(C)=O)[C@H](OC(C)=O)[C@]3(C)O`, the inhibition result in the assay on Raji [1] is “Dose-dependent effect”. Moreover, in the assay with Raji [2], the Cell viability is over 60%. Further, in the assay with Raji [3], the Activity is 79.3%.

For `CC(=O)O[C@H]1[C@H](OC(=O)c2ccccc2)C[C@](C)(O)[C@]23OC(C)(C)[C@H](C[C@H](OC(=O)c4ccco4)[C@]12C)[C@H]3OC(=O)c1ccccc1`, the inhibition result in the assay on Raji [1] is “Dose-dependent effect”. The Cell viability in the assay on Raji [2] is over 60%.

Take `CC(=O)OC[C@]12[C@@H](OC(=O)c3ccco3)C[C@@H]3[C@@H](OC(=O)c4ccccc4)[C@]1(OC3(C)C)[C@@](C)(O)C[C@@H](OC(C)=O)[C@@H]2OC(C)=O`: in the assay with Raji [1], the inhibition result was “Dose-dependent effect”. For the same compound, in the assay with Raji [2], the Cell viability is over 60%. In the assay with Raji [3], the Activity was determined as 81.9%.

With `CC(=O)O[C@H]1[C@H](OC(=O)c2ccccc2)[C@@]2(C)[C@@H](OC(=O)/C=C/c3ccccc3)C[C@]3(O)C[C@]2(OC3(C)C)[C@@](C)(O)[C@H]1OC(C)=O`, the inhibition entry in the assay on Raji [1] is “Dose-dependent effect”. In the assay with Raji [2], the Cell viability was over 60%.

Consider `CC(=O)O[C@@H]1[C@H](O)[C@@H](C)[C@]23OC(C)(C)[C@H]([C@H](OC(C)=O)[C@H](OC(=O)c4ccccc4)[C@]2(C)[C@H]1OC(=O)c1ccccc1)[C@H]3O`, for which the inhibition entry in the assay with Raji [1] was “Dose-dependent effect”; in the assay on Raji [4] it was 2.2%; with Raji [5], 69.9%; in the assay on Raji [6], 23.7%; in the assay with Raji [7], 100%. In addition, in the assay with Raji [2], the Cell viability is over 60%. Moreover, in the assay on Raji [3], the Activity worked out at 76.3%.

For the compound `CC(=O)O[C@@H]1[C@H](O)[C@@H](C)[C@]23OC(C)(C)[C@H](C[C@H](OC(=O)/C=C/c4ccccc4)[C@]2(C)[C@H]1OC(=O)c1ccccc1)[C@H]3OC(C)=O`, the inhibition result in the assay on Raji [1] is “Dose-dependent effect”. Moreover, the Cell viability with Raji [2] was over 60%.

In the case of `CC(=O)O[C@@H]1[C@H](O)[C@@H](C)[C@]23OC(C)(C)[C@H]([C@H](OC(C)=O)[C@H](OC(=O)c4ccccc4)[C@]2(C)[C@H]1OC(=O)c1ccoc1)[C@H]3OC(C)=O`, the inhibition entry with Raji [1] was “Dose-dependent effect”. Besides, the Cell viability in the assay with Raji [2] was over 60%. Moreover, the Activity with Raji [3] amounted to 87%.

As for `CC(=O)O[C@@H]1[C@H](O)[C@@H](C)[C@]23OC(C)(C)[C@H](C[C@H](OC(=O)c4ccccc4)[C@]2(C)[C@H]1OC(=O)c1ccccc1)[C@H]3OC(C)=O`, the inhibition result with Raji [1] was “Dose-dependent effect”. Further, in the assay on Raji [2], the Cell viability is over 60%. The Activity in the assay with Raji [3] was found to be 81%.

As to `CC(=O)O[C@H]1[C@H](OC(=O)c2ccccc2)[C@@]2(C)[C@@H](OC(=O)/C=C/c3ccccc3)[C@@H](O)[C@@H]3C[C@]2(OC3(C)C)[C@@](C)(O)[C@H]1OC(C)=O`, the inhibition entry in the assay on Raji [1] was “Dose-dependent effect”. Also, in the assay with Raji [2], the Cell viability was over 60%.

In the case of `CC(=O)O[C@H]1[C@H](OC(=O)c2ccccc2)[C@@]2(C)[C@@H](OC(=O)/C=C/c3ccccc3)C[C@@H]3[C@@H](OC(C)=O)[C@]2(OC3(C)C)[C@@](C)(O)[C@H]1OC(=O)c1cccnc1`, the inhibition entry in the assay on Raji [1] is “Dose-dependent effect”. In the assay with Raji [2], the Cell viability is over 60%.
